Reference: ChEMBL document CHEMBL5712918, “Targeting methyltransferase PRMT5 retards the carcinogenesis and metastasis of HNSCC via epigenetically inhibiting Twist1 transcription” (Neoplasia, 2020)
Activity calls are given as the source filed them. No cut-off for these calls is given here.

What was measured:
HSC-6 [1] = test: Anti-invasive activity against human HSC-6 cells assessed as reduction in cell invasion at 10 uM for 4 days by transwell assay; format: functional, cell-based; conditions: time 4.0 day
In short: (§1)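 Transwell migration and invasion with 8-μm pore inserts. HSC6 or SCC25 cells, including lines stably overexpressing Flag-Twist1, treated at 10 μM for 4 days. Mean ± SD of three independent experiments, one-way ANOVA.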

SCC-25 [2] = test: Antiproliferative activity against human SCC-25 cells assessed as reduction in colony formation at 0.5 to 5 uM after 10 to 14 days […]; format: functional, cell-based; conditions: dose 0.5-5 µM, time 10-14 day
In short: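 Colony formation: cells dispersed to single cells and seeded at 500 cells/well in 6-well plates. Grown 10–14 days until macroscopic clones appeared, then formaldehyde-fixed and crystal violet-stained. Clone formation rate from clones counted by eye.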

[3] = target: Protein arginine N-methyltransferase 5 (Homo sapiens) (UniProt O14744); test: Inhibition of PRMT5 in human HSC-6 cells assessed as reduction in H3R2me2 enrichment in Twist1 promoter region at 10 uM incubated for 4 days by Chip-qPCR analysis; format: cell-based; conditions: time 4.0 day
Protein arginine N-methyltransferase 5 (Homo sapiens), sequence (O14744 whole entry): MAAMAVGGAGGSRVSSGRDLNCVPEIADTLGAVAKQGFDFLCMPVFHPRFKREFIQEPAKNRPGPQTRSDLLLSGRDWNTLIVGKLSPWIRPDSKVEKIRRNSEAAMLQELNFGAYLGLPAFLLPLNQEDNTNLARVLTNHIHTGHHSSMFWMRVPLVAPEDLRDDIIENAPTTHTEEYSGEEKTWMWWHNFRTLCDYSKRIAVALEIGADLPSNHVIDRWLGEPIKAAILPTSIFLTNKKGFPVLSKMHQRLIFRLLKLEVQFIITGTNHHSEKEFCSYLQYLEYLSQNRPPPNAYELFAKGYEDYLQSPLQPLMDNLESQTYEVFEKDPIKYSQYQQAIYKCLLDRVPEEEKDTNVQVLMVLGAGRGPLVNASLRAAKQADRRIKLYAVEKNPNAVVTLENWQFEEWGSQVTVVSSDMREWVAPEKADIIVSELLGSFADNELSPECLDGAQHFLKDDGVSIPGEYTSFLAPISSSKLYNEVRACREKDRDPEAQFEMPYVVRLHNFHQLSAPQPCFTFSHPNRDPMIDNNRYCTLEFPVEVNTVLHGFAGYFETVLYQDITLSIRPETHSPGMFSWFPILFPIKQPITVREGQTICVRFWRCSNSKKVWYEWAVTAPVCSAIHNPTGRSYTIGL
In short: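 ChIP-qPCR at the Twist1 promoter after 4 days at 10 μM in HSC6 or SCC25 cells. Antibody ratios: H3R2me2s 1:100, H4R3me2s 1:100, WDR5 1:50, Set1 1:50; ChIP assay kit protocol. Mean ± SD of three independent experiments, Student's t test.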

[4] = target: Protein arginine N-methyltransferase 5 (Homo sapiens) (UniProt O14744); test: Inhibition of PRMT5 in human SCC-25 cells assessed as increase in E-cadherin protein expression level at 10 uM incubated for 4 days by western blot analysis; conditions: time 4.0 day
[5] = target: Protein arginine N-methyltransferase 5 (Homo sapiens) (UniProt O14744); test: Inhibition of PRMT5 in human HSC-6 cells assessed as reduction in Twist1 mRNA expression at 10 uM incubated for 4 days by RT-qPCR analysis; format: cell-based; conditions: time 4.0 day
In short: (§2)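 HSC6 or SCC25 cells exposed to 10 μM for 4 days. Twist1 mRNA measured by quantitative RT-PCR. Mean ± SD of three independent experiments, Student's t test.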

[6] = target: Protein arginine N-methyltransferase 5 (Homo sapiens) (UniProt O14744); test: Inhibition of PRMT5 in human HSC-6 cells assessed as reduction in Twist1 protein expression at 10 uM incubated for 4 days by western blot analysis; format: cell-based; conditions: time 4.0 day
In short: (§3)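 HSC6 or SCC25 cells treated with 10 μM for 4 days. E-cadherin, N-cadherin and Twist1 proteins detected by immunoblot.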

HSC-6 [7] = test: Antimigratory activity against human HSC-6 cells assessed as reduction in cell migration at 10 uM for 4 days by transwell assay; format: functional, cell-based; conditions: time 4.0 day; in short: as §1
[8] = target: Protein arginine N-methyltransferase 5 (Homo sapiens) (UniProt O14744); test: Inhibition of PRMT5 in human HSC-6 cells over expressing Twist1 assessed as increase in N-cadherin protein level at 10 uM incubated for 4 days by immunoblot analysis; format: cell-based; conditions: time 4.0 day
In short: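 HSC6 cells stably overexpressing Flag-Twist1, with or without 10 μM for 4 days. Twist1, N-cadherin and E-cadherin proteins detected by immunoblot.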

[9] = target: Protein arginine N-methyltransferase 5 (Homo sapiens) (UniProt O14744); test: Inhibition of PRMT5 in human HSC-6 cells assessed as reduction in H3R2me2 protein expression at 10 uM incubated for 4 days by western blot analysis; format: cell-based; conditions: time 4.0 day
HSC-6 [10] = test: Antimigratory activity against human HSC-6 cells assessed as reduction in cell migration after 48 hrs incubated for 48 hrs by transwell assay; format: functional, cell-based
[11] = target: Protein arginine N-methyltransferase 5 (Homo sapiens) (UniProt O14744); test: Inhibition of PRMT5 in human SCC-25 cells assessed as reduction in H3R2me2 protein expression at 10 uM incubated for 4 days by western blot analysis; format: cell-based; conditions: time 4.0 day
[12] = target: Protein arginine N-methyltransferase 5 (Homo sapiens) (UniProt O14744); test: Inhibition of PRMT5 in human SCC-25 cells assessed as reduction in WDR5 occupancy in Twist1 promoter region at 10 uM incubated for 4 days by Chip-qPCR analysis; format: cell-based; conditions: time 4.0 day
In short: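 SCC25 cells exposed to inhibitor at 10 μM for 4 days. ChIP used a commercial kit with anti-WDR5 or anti-Set1 (1:50), and binding at the Twist1 promoter was quantified by qPCR. Mean ± SD of three independent experiments, Student's t test.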

SCC-25 [13] = test: Antiproliferative activity against human SCC-25 cells assessed as reduction in cell vaibility at 1 to 10 uM by CCK-8 assay; format: functional, cell-based; conditions: dose 1-10 µM
In short: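 Proliferation of HSC6 and SCC25 cells read by CCK-8 conversion. Mean ± SD of three independent experiments, Student's t test.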

HSC-6 [14] = test: Antitumor activity against human HSC-6 cells xenografted in BALB/c nude mouse assessed as reduction in Ki67-positive tumor cell at 15 to 30 mg/kg by immunohistochemistry analysis; format: functional, organism-based; conditions: dose 15-30 mg/kg
In short: (§4)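 HSC6 subcutaneous xenograft: 6 × 10^7 cells into the back of 4-week-old BALB/c nude mice, dosed at 15 or 30 mg/kg. IHC with Ki67 1:400 or Twist1 1:250. Percent positive cells from 5 random fields per sample. Student's t test; Twist1 groups n = 6/6.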

[15] = Toxicity in BALB/c nude mouse xenografted with human tongue squamous carcinoma cells assessed as effect on kidney morphology at 30 mg/kg; format: organism-based; conditions: in vivo
[16] = target: Protein arginine N-methyltransferase 5 (Homo sapiens) (UniProt O14744); test: Inhibition of PRMT5 in human SCC-25 cells assessed as reduction in Twist1 protein expression at 10 uM incubated for 4 days by western blot analysis; format: cell-based; conditions: time 4.0 day; in short: as §3
[17] = Toxicity in BALB/c nude mouse xenografted with human HSC6 cells assessed as effect on body weight at 15 to 30 mg/kg; format: organism-based; conditions: in vivo, dose 15-30 mg/kg
In short: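 Subcutaneous xenograft in 4-week-old BALB/c nude mice given 6 × 10^7 HSC6 cells into the back. Groups were control, 15 mg/kg and 30 mg/kg. Body weight was monitored and major organs were examined for toxicity.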

[18] = target: Protein arginine N-methyltransferase 5 (Homo sapiens) (UniProt O14744); test: Inhibition of PRMT5 in human SCC-25 cells assessed as reduction in H4R3me2 protein expression at 10 uM incubated for 4 days by western blot analysis; format: cell-based; conditions: time 4.0 day
[19] = Toxicity in BALB/c nude mouse xenografted with human HSC6 cells of orthotopic tumor assessed as effect on body weight at 30 mg/kg; format: organism-based; conditions: in vivo
In short: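 Orthotopic model: 5 × 10^5 HSC6 cells injected submucosally into the tongue of 4-week-old BALB/c nude mice. Control vs 30 mg/kg (n = 12 each). Body weight was followed, and cervical lymph nodes were stained with pan-cytokeratin.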

HSC-6 [20] = test: Antitumor activity against human HSC-6 cells xenografted in BALB/c nude mouse model of orthotopic tumor assessed as as reduction in distant metastasis in lung at 30 mg/kg by H and E analysis; format: functional, organism-based
HSC-6 [21] = test: Antitumor activity against human HSC-6 cells xenografted in BALB/c nude mouse assessed as reduction in number of Twist1 positive cells at 30 mg/kg by IHC staining; format: functional, organism-based; in short: as §4
SCC-25 [22] = test: Antimigratory activity against human SCC-25 cells assessed as reduction in cell migration at 10 uM for 4 days by transwell assay; format: functional, cell-based; conditions: time 4.0 day; in short: as §1
Rattus norvegicus = test: Antitumor activity against 4-Nitroquinoline-1-Oxide induced cancer Sprague-Dawley rat carcinogenic model assessed as dysplasia area of tongue tissue at 30 mg/kg, iv administered on week 12 and measured on week 22 (reference value: 13.3%); format: functional; conditions: time 10 weeks
[23] = Toxicity in BALB/c nude mouse xenografted with human squamous carcinoma cells assessed as effect on body weight at 30 mg/kg; format: organism-based; conditions: in vivo
[24] = target: Protein arginine N-methyltransferase 5 (Homo sapiens) (UniProt O14744); test: Inhibition of PRMT5 in human SCC-25 cells assessed as reduction in Twist1 mRNA expression at 10 uM incubated for 4 days by RT-qPCR analysis; format: cell-based; conditions: time 4.0 day; in short: as §2

inhibition [3]: Active | inhibition [4]: Active | inhibition [5]: Active | inhibition [6]: Active | inhibition [8]: inactive | inhibition [9]: Active | inhibition [11]: Active | inhibition [12]: Active | inhibition [16]: Active | inhibition [18]: Active | inhibition [24]: Active
Structure (SMILES): O=C(NC[C@H](O)CN1CCc2ccccc2C1)c1cc(NC2COC2)ncn1
Activity (HSC-6 [1]): Active | Activity (SCC-25 [2]): Active | Activity (HSC-6 [7]): Active | Activity (HSC-6 [10]): Active | Activity (SCC-25 [13]): Active | Activity (HSC-6 [14]): Active | Activity [15]: Non-Toxic | Activity [17]: Non-Toxic | Activity [19]: Non-Toxic | Activity (HSC-6 [20]): Active | Activity (HSC-6 [21]): Active | Activity (SCC-25 [22]): Active | Activity (Rattus norvegicus): 15.4% | Activity [23]: Non-Toxic
